Assay results from different studies.
Protocols differ between the studies behind these lines.
Target: Mitogen-activated protein kinase kinase kinase kinase 2 (MAP4K2, Homo sapiens, UniProt Q12851)
Residues used in one study (Q12851 1-820): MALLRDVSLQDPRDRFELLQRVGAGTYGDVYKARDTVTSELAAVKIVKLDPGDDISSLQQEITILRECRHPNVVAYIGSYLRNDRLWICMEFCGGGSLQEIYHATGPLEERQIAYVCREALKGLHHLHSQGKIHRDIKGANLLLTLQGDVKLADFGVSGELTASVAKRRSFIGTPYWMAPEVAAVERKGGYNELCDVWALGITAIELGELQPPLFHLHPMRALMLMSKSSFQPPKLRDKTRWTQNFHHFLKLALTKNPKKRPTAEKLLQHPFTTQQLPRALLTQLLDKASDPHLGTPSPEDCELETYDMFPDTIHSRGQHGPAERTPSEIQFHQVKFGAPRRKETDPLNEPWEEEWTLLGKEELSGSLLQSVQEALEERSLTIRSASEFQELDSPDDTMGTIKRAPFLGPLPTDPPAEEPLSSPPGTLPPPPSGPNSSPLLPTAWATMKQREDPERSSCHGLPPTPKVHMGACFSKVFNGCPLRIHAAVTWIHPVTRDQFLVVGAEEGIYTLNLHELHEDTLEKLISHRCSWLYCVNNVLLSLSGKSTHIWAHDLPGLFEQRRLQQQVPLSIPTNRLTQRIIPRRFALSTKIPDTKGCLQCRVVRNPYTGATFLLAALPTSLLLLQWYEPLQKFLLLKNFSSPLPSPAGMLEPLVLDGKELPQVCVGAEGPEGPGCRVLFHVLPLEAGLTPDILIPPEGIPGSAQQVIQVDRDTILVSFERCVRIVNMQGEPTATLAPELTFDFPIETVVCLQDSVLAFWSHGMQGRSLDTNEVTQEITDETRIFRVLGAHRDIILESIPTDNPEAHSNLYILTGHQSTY

Compound	test	conditions	endpoint	result
COc1cc2ncnc(Nc3ccc(Oc4ccccc4)c(C)c3C)c2cc1OC	enzyme activity, inhibitor	1 µM	inhibition	0%
Cc1cc(NC(=O)c2cccc3cc(-c4cccc5[nH]nc(N)c45)ccc23)ccc1F	enzyme activity, inhibitor	0.1 µM	activity vs control	88%
C[C@@H](c1cccc(C#N)c1)n1cc(Cl)cc(C(N)=O)c1=N	cell-free assay, competition with immobilised ligand	1 µM	remaining binding	90%
CNC(=O)c1cc(Oc2ccc(NC(=O)Nc3ccc(Cl)c(C(F)(F)F)c3)cc2)ccn1	enzyme activity, inhibitor	0.3 µM	inhibition	5%
CSc1cccnc1N1CCN(Cc2nc3ccccc3[nH]2)CC1	cell-free assay, competition with immobilised ligand	1 µM	remaining binding	100%
CCN(CC)c1ccc(C2=NNC(=O)CC2C)cc1[N+](=O)[O-] (centres unmarked)	enzyme activity, inhibitor	10 µM	remaining activity	97%
Nc1ncnc2occ(-c3ccc(NC(=O)Nc4cc(C(F)(F)F)ccc4F)cc3)c12	cell-free assay, inhibitor	20 µM	remaining signal	0%
CC(=O)N1CCC(c2ccc(C(=O)NC(=N)N)cc2C(F)(F)F)CC1	cell-free assay, competition with immobilised ligand	1 µM	remaining binding	100%
O=C1Nc2ccc(Cl)cc2C1=Cc1cc(Cl)c(O)c(Cl)c1	cell-free assay	0.5 µM	remaining signal	62.6%
O=C1NC(c2ccccn2)Sc2ccccc21 (centres unmarked)	cell-free assay, competition with immobilised ligand	1 µM	remaining binding	83%
CC(C)(C)c1nc2c(s1)c1nc(N)ncc1c1ccc(NS(=O)(=O)c3c(F)cccc3F)c(F)c12	enzyme activity, inhibitor, radiometric	1 µM	remaining activity	114%
CC/C(=N\NC(=O)NCc1cccc(O)c1)c1ccc(O)c(C)c1O	enzyme activity, inhibitor	0.1 µM	inhibition	1.4%
O=C(Nc1cccnn1)N1CCC(=Cc2cccc(Oc3ccc(C(F)(F)F)cn3)c2)CC1	cell-free assay, competition with immobilised ligand	1 µM	remaining binding	100%
O=C(Nc1cnn(-c2csc(C(=O)NC3COC3)c2)c1)Nc1c(F)cccc1Cl	enzyme activity, inhibitor	5 µM	remaining activity	95.3%
Cc1cnc(NC2CCOCC2)nc1-n1cnc(C(=O)NC(CN)c2cc(F)cc(Cl)c2)c1 (centres unmarked)	enzyme activity, inhibitor, radiometric	1 µM	remaining activity	100%
Cc1c(NC(=O)c2cc(C(N)=O)nc3cc(F)ccc23)c(C(F)(F)F)nn1Cc1ccc(C#N)cc1	cell-free assay, competition with immobilised ligand	1 µM	remaining binding	88%
COc1cc(/C=C/C(=O)CC(=O)/C=C/c2ccc(O)c(OC)c2)ccc1O	enzyme activity, inhibitor	1 µM	activity vs control	103%
FC(F)(F)Oc1cccc(-c2cnc3ccc(-c4ccncc4)nn23)c1	enzyme activity, inhibitor, radiometric	1 µM	activity vs control	37%
Cc1cc(NC(=O)c2cccc(S(F)(F)(F)(F)F)c2)cc(-n2ccn3nc(-c4cccnc4)cc23)c1	cell-free assay, competition with immobilised ligand	1 µM	remaining binding	100%
Cn1c(=O)n(-c2ccc(C(C)(C)C#N)cc2)c2c3cc(-c4cnc5ccccc5c4)ccc3ncc21	enzyme activity, inhibitor	10 µM	remaining activity	12%
COc1cc2ncnc(Nc3ccc(F)c(Cl)c3)c2cc1OCCCN1CCOCC1	cell-free assay	0.5 µM	remaining signal	104%
Cc1ccc(Nc2nccc(N(C)c3ccc4c(C)n(C)nc4c3)n2)cc1S(N)(=O)=O	enzyme activity, inhibitor	10 µM	inhibition	83%
Cc1ccc(C(=O)Nc2ccc(CN3CCN(C)CC3)c(C(F)(F)F)c2)cc1C#Cc1cnc2cccnn12	enzyme activity, inhibitor	23.5 nM	remaining activity	4.9%
COc1cc(Nc2cnc(C#N)c(O[C@H](C)CN(C)C)n2)ncc1-c1cnn(C)c1	enzyme activity, inhibitor, radiometric	10 µM	remaining activity	56%
COc1ccc2c(O[C@@H]3C[C@H]4C(=O)N[C@]5(C(=O)O)CC5/C=C\CCCCC[C@H](NC(=O)OC5CCCC5)C(=O)N4C3)cc(-c3csc(NC(=O)C(C)C)n3)nc2c1C (some centres unmarked)	cell-free assay, competition with immobilised ligand	1 µM	remaining binding	100%
CCN(CC)CCNC(=O)c1c(C)[nH]c(/C=C2\C(=O)Nc3ccc(F)cc32)c1C	enzyme activity, inhibitor	0.3 µM	inhibition	45%
